Source: PubChem
Sampled rows, rich in hits. Any-hit rate of the full collection: about 1.5%.
DNA FID counter = fluorescent intercalator displacement, NS3 helicase counter-screen. inhibition, % at 7.9 µM. DNA fluorescent intercalator displacement, fluorescence. hit rate 0.17% among 290,000; in the data active = inhibition above about 37%;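 note: 0% = vehicle and 100% = reference compound; higher means more ethidium bromide displaced from hairpin DNA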
NRP1-CendR mod = alters CendR peptide binding to human NRP-1; FAM-RPARPAR peptide binding to NRP-1, fluorescence polarization; inhibition, % at 25 µM; hit rate 0.85% among 360,000; AID 602438;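 active = inhibition or corrected inhibition above about 18%, plus a signal ratio from 0.5 to 1.5, limit read from the data, passing the limit was not always enough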
MEX-5 binding = C. elegans MEX-5 TCR-2 RNA binding activity | Q9XUB2 | MEX-5/FITC-TCR2 RNA binding, fluorescence polarization; hits give low values | activity score (negative = inhibition of binding), % at 10 µM | hit rate 0.38% among 300,000;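 active = inhibition past about -25% in most replicates, and total fluorescence under double the plate's negative control median, limit read from the data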;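 note: 0% = DMSO and -100% = 5 µM competing unlabeled TCR2 RNA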
Target sequence (Q9XUB2 whole entry, looked up): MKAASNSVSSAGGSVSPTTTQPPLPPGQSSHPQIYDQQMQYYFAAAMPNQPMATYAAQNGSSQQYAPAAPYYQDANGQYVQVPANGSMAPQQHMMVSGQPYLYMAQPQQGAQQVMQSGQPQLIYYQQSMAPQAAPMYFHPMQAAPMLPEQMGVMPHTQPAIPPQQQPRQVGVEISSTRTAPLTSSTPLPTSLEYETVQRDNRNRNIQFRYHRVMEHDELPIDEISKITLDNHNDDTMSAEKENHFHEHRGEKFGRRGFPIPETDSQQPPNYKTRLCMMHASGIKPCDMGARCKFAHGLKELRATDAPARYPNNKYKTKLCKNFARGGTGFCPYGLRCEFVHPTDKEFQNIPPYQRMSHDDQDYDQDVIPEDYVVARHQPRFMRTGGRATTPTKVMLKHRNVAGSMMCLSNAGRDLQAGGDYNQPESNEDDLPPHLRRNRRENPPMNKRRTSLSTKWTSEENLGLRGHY
HCV core dimer = blocks dimerization of HCV core protein | hit rate 0.33% among 300,000 | inhibition, % at 5 µM | TR-FRET GST/Flag-core106 dimerization, 1536-well;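 active = inhibition above the mean of all tested compounds plus 3 SD, set per screening campaign, cut at about 45% in these data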
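Assay system: GST-tagged and Flag-tagged HCV core protein residues 1-106 / Times: compound-protein-antibody incubation 4 h at 22.5 °C / Signal: time-resolved FRET, ex 340 nm, em 617 and 671 nm / Evaluation: % inhibition based on acceptor/donor emission ratio / Benchmarks: wells lacking GST-core106 and wells with excess unlabelled core106 / Repeats: singlicate, one well per compound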
Starred values were filed as active, the others as inactive.

Screening COC(=O)C(N)Cc1ccc(O)c(O)c1 (stereo unspecified) returned DNA FID counter -1, NRP1-CendR mod 8, MEX-5 binding -15 and HCV core dimer -5.
For CCN(CC)S(=O)(=O)c1ccc(-c2nnc(SCC(=O)N3c4ccccc4CC3C)n2CC)cc1 (stereo unspecified) the results were DNA FID counter 0, NRP1-CendR mod 26*, MEX-5 binding -4 and HCV core dimer 12.
For CNCc1ccccc1Sc1ccc(O)c(O)c1 the results were DNA FID counter -11, NRP1-CendR mod 3, MEX-5 binding -54* and HCV core dimer 0.
O=C(O)c1ccc(NC2=C/C(=N/S(=O)(=O)c3ccccc3)c3ccccc3C2=O)cc1 was read as DNA FID counter -25 and NRP1-CendR mod 37*.
For CN(C(=O)COC(=O)/C=C/c1ccccc1)C1CCS(=O)(=O)C1 (stereo unspecified) the results were NRP1-CendR mod -8.
COc1ccc(OC)c(Nc2cc(C(=O)NCCCN3CCOCC3)c3ccccc3n2)c1 was read as DNA FID counter 41*, NRP1-CendR mod 12, MEX-5 binding 0 and HCV core dimer -19.
Cc1cc(N/N=C/c2ccc(O)cc2)c2cccc(C)c2n1 was read as DNA FID counter 25, NRP1-CendR mod -2, MEX-5 binding 2 and HCV core dimer -8.
`COc1cc(/C=C2/C(C)=C(C#N)c3nc(N)c(C#N)c(C)c32)ccc1OCC(=O)O` gave DNA FID counter -18, MEX-5 binding -18 and HCV core dimer -10.
For CCNC(=O)C1(C)CCN(C(=O)c2ccc(C(F)(F)F)cc2)C1 (stereo unspecified) the results were NRP1-CendR mod -2.
Screening Cc1cccc(-n2nc3c(c2NC(=O)c2ccco2)CSC3)c1C returned DNA FID counter -3, NRP1-CendR mod -79, MEX-5 binding -1 and HCV core dimer 49*.
`O=[N+]([O-])/C(C(Cl)=C(Cl)Cl)=C1\Nc2ccccc2O1` gave DNA FID counter 4, NRP1-CendR mod 8, MEX-5 binding -2 and HCV core dimer -5.
Cc1ccc(S(=O)(=O)c2ncccc2N)cc1 was read as DNA FID counter 1, NRP1-CendR mod 56*, MEX-5 binding 1 and HCV core dimer 5.
Screening CSc1nsc(SCC(=O)N2CCc3ccccc32)n1 returned DNA FID counter -4, NRP1-CendR mod 19*, MEX-5 binding -1 and HCV core dimer 5.
Screening Cc1oc(-c2cccc(Cl)c2)nc1CN1CCC(C(=O)NCc2ccco2)CC1 returned DNA FID counter 23, NRP1-CendR mod -17, MEX-5 binding -1 and HCV core dimer 5.
`Cc1ccc(NC(=S)c2ccc3ccccc3n2)c(C)c1` gave DNA FID counter -8, NRP1-CendR mod 7, MEX-5 binding -38* and HCV core dimer -5.
For CCN(CC)c1ccc(NC2=C(Cl)C(=O)c3ccccc3C2=O)cc1 the results were DNA FID counter 7, NRP1-CendR mod 36* and HCV core dimer -16.
CCC(=O)Nc1ccc(S(=O)(=O)NC[C@H]2O[C@@H](n3cnc4c(=O)[nH]c(N)nc43)[C@H](O)[C@@H]2O)cc1 was read as NRP1-CendR mod 2.
Screening C=C(C)C(=O)Nc1cccc(C2=NOC3(C2)C[C@@H](C(N)=O)N(C(=O)[C@H]2CCC(=O)N2)C3)c1 (stereo partly specified) returned NRP1-CendR mod -21, MEX-5 binding 0 and HCV core dimer 81*.
For c1ccc(Cc2ccc(OCCCNC3CCCC3)cc2)cc1 the results were DNA FID counter 23, MEX-5 binding 2 and HCV core dimer 2.
N#CC1=C(N)Oc2cc(O)c(Cl)cc2C1c1ccccc1F (stereo unspecified) was read as DNA FID counter -8, NRP1-CendR mod 118, MEX-5 binding -46* and HCV core dimer 16.
Cc1ccc2c(C)c(C(=O)Nc3ccc(S(=O)(=O)Nc4onc(C)c4C)cc3)oc2c1 was read as DNA FID counter -4, NRP1-CendR mod 4, MEX-5 binding 0 and HCV core dimer 16.
`Nc1ncnc2[nH]c(=S)[nH]c12` gave NRP1-CendR mod 29*.
For CCOC(=O)N1CCN(C(=O)c2cc(COc3ccc(OC)cc3Cl)on2)CC1 the results were DNA FID counter -52, NRP1-CendR mod 25*, MEX-5 binding 0 and HCV core dimer 0.
CCOC(=O)c1ccc(NS(=O)(=O)c2ccc(SC)cc2)cc1 was read as DNA FID counter -11, NRP1-CendR mod 6, MEX-5 binding -1 and HCV core dimer 1.
Cc1ccc(N2C(=O)c3cccc4c([N+](=O)[O-])ccc(c34)C2=O)c2cccnc12 was read as DNA FID counter -4, NRP1-CendR mod -12, MEX-5 binding -4 and HCV core dimer 3.
Screening Cc1[nH][nH]c(=O)c1/C=N/N1CCOCC1 returned DNA FID counter 0, NRP1-CendR mod 1, MEX-5 binding -27* and HCV core dimer 2.
